From ChEMBL document CHEMBL3112537, “A novel series of 6-substituted 3-(pyrrolidin-1-ylmethyl)chromen-2-ones as selective monoamine oxidase (MAO) A inhibitors” (Eur J Med Chem, 2014)
Activity calls are given as the source filed them. No cut-off for these calls is given here.

Experiments:
[1] = Aqueous solubility of the compound in saline solution; type: physicochemical
Homo sapiens = species on record: Homo sapiens; experiment: Selectivity index, ratio of IC50 for human recombinant MAO-B to IC50 for human recombinant MAO-A
Method in brief: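 Selectivity index for MAO A = IC50(MAO B)/IC50(MAO A), with both human isoforms assayed against kynuramine substrate.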

Rattus norvegicus [2] = experiment: In vivo inhibition of MAO-A in Sprague-Dawley rat assessed as 5-hydroxyindoleacetic acid in brain striatum at 100 umol/kg, sc after 1 hr by HPLC/EC analysis relative to control; type: functional; set-up: scale not given: the % may be the effect or the level left
Method in brief: (§1)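 Freely moving rats dosed subcutaneously and sacrificed 1 h later. Striatal DOPAC, 3-MT and 5-HIAA were measured post mortem and expressed as % of saline control (n = 4). Significance was by Student's t-test, P < 0.05.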

Rattus norvegicus [3] = experiment: In vivo inhibition of MAO-A in Sprague-Dawley rat assessed as 3-methoxytyramine level in brain striatum at 100 umol/kg, sc after 1 hr by HPLC/EC analysis relative to control; type: functional; set-up: scale not given: the % may be the effect or the level left; method in brief: as §1
Rattus norvegicus [4] = experiment: In vivo inhibition of MAO-A in Sprague-Dawley rat assessed as 3,4-dihydroxyphenylacetic acid level in brain striatum at 100 umol/kg, sc after 1 hr by HPLC/EC analysis relative to control; type: functional; set-up: scale not given: the % may be the effect or the level left; method in brief: as §1
D(2) dopamine receptor = D(2) dopamine receptor (Homo sapiens, UniProt P14416); experiment: Antagonist activity at dopamine D2 receptor (unknown origin) expressed in HEK cells co-expressing Gqi5 assessed as inhibition of dopamine-induced effect by FLIPR assay; type: cell-based, HEK293
Sequence of D(2) dopamine receptor (P14416 whole entry): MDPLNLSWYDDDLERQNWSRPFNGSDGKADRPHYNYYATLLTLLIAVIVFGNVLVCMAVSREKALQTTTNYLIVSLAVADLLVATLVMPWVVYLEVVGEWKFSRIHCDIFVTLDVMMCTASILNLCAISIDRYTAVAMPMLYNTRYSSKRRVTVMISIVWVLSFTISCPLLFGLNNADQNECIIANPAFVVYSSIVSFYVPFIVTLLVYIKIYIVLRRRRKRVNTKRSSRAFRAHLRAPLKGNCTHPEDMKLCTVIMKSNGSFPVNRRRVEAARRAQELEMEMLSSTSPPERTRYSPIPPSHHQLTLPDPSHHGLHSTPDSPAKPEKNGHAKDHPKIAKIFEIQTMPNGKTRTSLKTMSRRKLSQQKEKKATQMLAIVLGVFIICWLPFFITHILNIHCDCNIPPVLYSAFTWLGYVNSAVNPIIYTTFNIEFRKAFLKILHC

[5] = biological target: T1, Amine oxidase [flavin-containing] B (Homo sapiens, UniProt P27338); experiment: Inhibition of human recombinant MAO-B assessed as kynuramine oxidation to 4-hydroxyquinoline after 40 mins by LC-MS/MS analysis
T1 sequence (P27338 whole entry): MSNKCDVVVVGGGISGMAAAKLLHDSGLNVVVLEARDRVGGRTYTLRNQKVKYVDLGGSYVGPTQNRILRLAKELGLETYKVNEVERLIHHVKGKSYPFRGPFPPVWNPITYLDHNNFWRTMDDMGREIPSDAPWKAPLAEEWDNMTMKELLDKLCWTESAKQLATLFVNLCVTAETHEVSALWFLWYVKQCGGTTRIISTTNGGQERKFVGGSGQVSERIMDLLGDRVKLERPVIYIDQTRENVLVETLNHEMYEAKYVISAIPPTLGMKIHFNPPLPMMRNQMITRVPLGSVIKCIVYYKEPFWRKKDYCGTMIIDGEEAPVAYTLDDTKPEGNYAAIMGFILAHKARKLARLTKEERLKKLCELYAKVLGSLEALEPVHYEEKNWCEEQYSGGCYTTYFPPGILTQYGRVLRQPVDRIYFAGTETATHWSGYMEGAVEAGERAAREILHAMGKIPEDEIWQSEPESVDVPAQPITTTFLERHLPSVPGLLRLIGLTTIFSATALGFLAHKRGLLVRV
Method in brief: (§2)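 Human MAO A and MAO B inhibition using kynuramine as a mixed substrate for both isoforms. IC50 is given as the mean ± SE of duplicate determinations.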

[6] = biological target: T2, Amine oxidase [flavin-containing] A (Homo sapiens, UniProt P21397); experiment: Inhibition of human recombinant MAO-A assessed as kynuramine oxidation to 4-hydroxyquinoline after 40 mins by LC-MS/MS analysis; method in brief: as §2
T2 sequence (P21397 whole entry): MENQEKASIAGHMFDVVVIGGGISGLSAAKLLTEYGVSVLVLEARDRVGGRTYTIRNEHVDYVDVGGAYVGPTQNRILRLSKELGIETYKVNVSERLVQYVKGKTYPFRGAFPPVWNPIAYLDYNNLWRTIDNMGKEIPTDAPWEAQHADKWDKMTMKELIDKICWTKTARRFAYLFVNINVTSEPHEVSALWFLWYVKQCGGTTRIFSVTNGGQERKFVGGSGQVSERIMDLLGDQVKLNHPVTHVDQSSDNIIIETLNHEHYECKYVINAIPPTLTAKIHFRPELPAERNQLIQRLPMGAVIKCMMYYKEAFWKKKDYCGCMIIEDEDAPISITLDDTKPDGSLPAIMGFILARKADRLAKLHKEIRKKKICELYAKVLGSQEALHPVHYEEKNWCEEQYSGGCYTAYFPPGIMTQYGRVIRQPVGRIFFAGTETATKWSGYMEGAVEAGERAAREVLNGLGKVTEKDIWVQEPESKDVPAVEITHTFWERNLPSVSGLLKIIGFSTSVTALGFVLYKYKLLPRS

Rattus norvegicus [7] = experiment: In vivo inhibition of MAO-A in Sprague-Dawley rat assessed as 5-hydroxyindoleacetic acid in brain striatum at 37 umol/kg, sc after 1 hr by HPLC/EC analysis relative to control; type: functional; set-up: scale not given: the % may be the effect or the level left; method in brief: as §1
Rattus norvegicus [8] = experiment: In vivo inhibition of MAO-A in Sprague-Dawley rat assessed as 3-methoxytyramine level in brain striatum at 37 umol/kg, sc after 1 hr by HPLC/EC analysis relative to control; type: functional; set-up: scale not given: the % may be the effect or the level left; method in brief: as §1
Rattus norvegicus [9] = experiment: In vivo inhibition of MAO-A in Sprague-Dawley rat assessed as 3,4-dihydroxyphenylacetic acid level in brain striatum at 37 umol/kg, sc after 1 hr by HPLC/EC analysis relative to control; type: functional; set-up: scale not given: the % may be the effect or the level left; method in brief: as §1
[10] = Metabolic stability in rat liver microsomes assessed as compound remaining at 5 uM after 60 mins by LC-MS/MS analysis; type: ADME; conditions: read-out: Stability
Method in brief: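 Incubation with rat liver microsomes, read as % of compound remaining after 60 min.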

[11] = biological target: Sodium-dependent serotonin transporter (Homo sapiens) (UniProt P31645); experiment: Displacement of [3H]-imipramine from human serotonin transporter at 10 uM relative to control
Sequence of Sodium-dependent serotonin transporter (Homo sapiens) (P31645 whole entry, looked up): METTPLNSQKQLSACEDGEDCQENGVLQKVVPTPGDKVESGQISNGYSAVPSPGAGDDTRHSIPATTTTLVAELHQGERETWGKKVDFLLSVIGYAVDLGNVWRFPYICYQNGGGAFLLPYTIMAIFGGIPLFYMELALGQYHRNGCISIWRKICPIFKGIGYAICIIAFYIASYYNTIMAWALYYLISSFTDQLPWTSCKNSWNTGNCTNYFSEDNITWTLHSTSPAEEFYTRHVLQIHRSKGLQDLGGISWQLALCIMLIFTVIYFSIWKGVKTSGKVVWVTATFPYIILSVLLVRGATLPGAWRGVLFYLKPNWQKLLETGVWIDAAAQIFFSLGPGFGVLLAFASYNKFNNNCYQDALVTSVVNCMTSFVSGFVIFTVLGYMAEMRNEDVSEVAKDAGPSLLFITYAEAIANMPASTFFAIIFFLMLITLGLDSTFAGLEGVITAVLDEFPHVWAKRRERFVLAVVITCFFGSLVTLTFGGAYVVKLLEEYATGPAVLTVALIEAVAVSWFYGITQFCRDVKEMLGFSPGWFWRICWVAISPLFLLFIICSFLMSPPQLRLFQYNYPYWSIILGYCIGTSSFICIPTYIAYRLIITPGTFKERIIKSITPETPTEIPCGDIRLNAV
Method in brief: (§3)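 Competition binding run by a contract lab, read as % inhibition of control specific binding at a single test concentration. Radioligand per target: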

Rattus norvegicus [12] = experiment: In vivo inhibition of MAO-A in Sprague-Dawley rat assessed as decrease in 3,4-dihydroxyphenylacetic acid level in brain striatum at 43 umol/kg, sc up to 2 hrs by microdialysis method; type: functional, organism-based
Method in brief: (§4)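 Single subcutaneous dose to freely moving rats. Striatal DOPAC and 3-MT were sampled by microdialysis and measured by HPLC/EC over 2 h after dosing at time 0. Levels are expressed as % of saline control (n = 1–2).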

Rattus norvegicus [13] = experiment: In vivo inhibition of MAO-A in Sprague-Dawley rat assessed as increase in 3-methoxytyramine level in brain striatum at 43 umol/kg, sc up to 2 hrs by microdialysis method; type: functional, organism-based; method in brief: as §4
[14] = biological target: Sodium-dependent noradrenaline transporter (Homo sapiens) (UniProt P23975); experiment: Displacement of [3H]-nisoxetin from human norepinephrine transporter at 1 uM relative to control; method in brief: as §3
Sequence of Sodium-dependent noradrenaline transporter (Homo sapiens) (P23975 whole entry): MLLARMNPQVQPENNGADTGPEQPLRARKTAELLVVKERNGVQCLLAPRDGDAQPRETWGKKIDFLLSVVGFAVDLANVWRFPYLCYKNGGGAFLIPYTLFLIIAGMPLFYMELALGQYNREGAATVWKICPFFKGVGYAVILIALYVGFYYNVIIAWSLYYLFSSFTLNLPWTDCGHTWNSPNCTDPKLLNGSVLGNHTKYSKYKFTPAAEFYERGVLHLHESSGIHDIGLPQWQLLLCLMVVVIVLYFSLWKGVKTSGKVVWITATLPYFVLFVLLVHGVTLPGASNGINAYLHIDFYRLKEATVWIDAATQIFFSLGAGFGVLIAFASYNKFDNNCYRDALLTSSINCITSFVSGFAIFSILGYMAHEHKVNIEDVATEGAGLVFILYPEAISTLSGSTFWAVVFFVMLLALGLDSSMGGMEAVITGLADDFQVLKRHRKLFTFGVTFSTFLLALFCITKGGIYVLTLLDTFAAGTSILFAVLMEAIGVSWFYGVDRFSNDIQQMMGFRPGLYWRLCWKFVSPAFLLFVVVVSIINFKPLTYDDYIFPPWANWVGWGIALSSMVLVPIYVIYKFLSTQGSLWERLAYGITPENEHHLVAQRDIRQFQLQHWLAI

[15] = biological target: Sodium-dependent dopamine transporter (Homo sapiens) (UniProt Q01959); experiment: Displacement of [3H]BTCP from human dopamine transporter at 1 uM relative to control; method in brief: as §3
Sequence of Sodium-dependent dopamine transporter (Homo sapiens) (Q01959 whole entry): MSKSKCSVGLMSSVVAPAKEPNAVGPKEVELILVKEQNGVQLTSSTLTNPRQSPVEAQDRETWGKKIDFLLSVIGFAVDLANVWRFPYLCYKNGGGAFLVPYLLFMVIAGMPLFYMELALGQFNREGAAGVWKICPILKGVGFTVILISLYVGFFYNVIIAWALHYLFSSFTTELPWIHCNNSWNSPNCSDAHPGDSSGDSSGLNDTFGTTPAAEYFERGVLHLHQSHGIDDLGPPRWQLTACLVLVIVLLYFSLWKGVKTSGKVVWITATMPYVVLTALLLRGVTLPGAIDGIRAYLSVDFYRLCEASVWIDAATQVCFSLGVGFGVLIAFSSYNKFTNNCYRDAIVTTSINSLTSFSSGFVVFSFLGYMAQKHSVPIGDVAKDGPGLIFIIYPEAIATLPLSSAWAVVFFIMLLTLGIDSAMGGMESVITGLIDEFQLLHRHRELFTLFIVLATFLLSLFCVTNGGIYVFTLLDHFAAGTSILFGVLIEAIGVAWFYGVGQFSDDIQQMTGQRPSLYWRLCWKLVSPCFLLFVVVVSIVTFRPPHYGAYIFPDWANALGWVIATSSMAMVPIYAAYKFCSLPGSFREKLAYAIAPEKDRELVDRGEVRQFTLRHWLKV

[16] = biological target: Histamine H1 receptor (Homo sapiens) (UniProt P35367); experiment: Displacement of histamine from human histamine H1 receptor at 1 uM relative to control; method in brief: as §3
Sequence of Histamine H1 receptor (Homo sapiens) (P35367 whole entry): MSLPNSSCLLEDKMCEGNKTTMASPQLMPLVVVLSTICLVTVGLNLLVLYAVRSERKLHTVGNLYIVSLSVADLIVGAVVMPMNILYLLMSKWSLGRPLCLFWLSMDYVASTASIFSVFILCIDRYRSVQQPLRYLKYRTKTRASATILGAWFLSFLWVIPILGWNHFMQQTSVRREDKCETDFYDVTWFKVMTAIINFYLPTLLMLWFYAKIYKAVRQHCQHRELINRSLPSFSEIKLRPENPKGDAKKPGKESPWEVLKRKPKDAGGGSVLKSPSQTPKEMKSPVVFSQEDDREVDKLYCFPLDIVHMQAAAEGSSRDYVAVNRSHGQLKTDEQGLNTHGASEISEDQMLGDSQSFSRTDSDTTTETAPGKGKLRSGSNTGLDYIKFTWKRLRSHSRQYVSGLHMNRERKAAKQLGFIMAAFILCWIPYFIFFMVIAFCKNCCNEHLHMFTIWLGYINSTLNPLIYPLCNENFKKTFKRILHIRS

[17] = biological target: Adrenergic receptor alpha-2 (Rattus norvegicus) (UniProt P22086+P19328+P22909); experiment: Displacement of [3H]-RX-821002 from rat alpha-2 adrenergic receptor at 1 uM relative to control; method in brief: as §3
[18] = biological target: Adrenergic receptor alpha-1 (Rattus norvegicus) (UniProt P15823+P23944+P43140); experiment: Displacement of [3H]-prazosin from rat alpha-1 adrenergic receptor at 10 uM relative to control; method in brief: as §3
[19] = biological target: 5-hydroxytryptamine receptor 2A (Homo sapiens) (UniProt P28223); experiment: Displacement of [3H]-ketanserin from human 5-HT2A receptor at 1 uM relative to control; method in brief: as §3
Sequence of 5-hydroxytryptamine receptor 2A (Homo sapiens) (P28223 whole entry): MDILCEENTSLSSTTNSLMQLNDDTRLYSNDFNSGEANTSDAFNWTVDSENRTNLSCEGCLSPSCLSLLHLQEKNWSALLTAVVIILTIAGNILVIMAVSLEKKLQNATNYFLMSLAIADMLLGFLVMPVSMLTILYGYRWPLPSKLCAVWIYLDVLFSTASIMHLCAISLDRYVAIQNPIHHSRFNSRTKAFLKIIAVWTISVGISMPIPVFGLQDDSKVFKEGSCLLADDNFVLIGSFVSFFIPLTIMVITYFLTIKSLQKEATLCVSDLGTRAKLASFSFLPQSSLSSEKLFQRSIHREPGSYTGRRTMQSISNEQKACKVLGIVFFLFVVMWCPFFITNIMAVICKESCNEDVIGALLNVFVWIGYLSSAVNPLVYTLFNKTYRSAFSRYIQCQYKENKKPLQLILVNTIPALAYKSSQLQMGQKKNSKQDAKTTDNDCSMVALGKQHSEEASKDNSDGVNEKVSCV

[20] = biological target: T3, 5-hydroxytryptamine receptor 1A (Homo sapiens) (UniProt P08908); experiment: Displacement of [3H]8-OH-DPAT from human 5-HT1A receptor at 1 uM relative to control; method in brief: as §3
T3 sequence (whole entry): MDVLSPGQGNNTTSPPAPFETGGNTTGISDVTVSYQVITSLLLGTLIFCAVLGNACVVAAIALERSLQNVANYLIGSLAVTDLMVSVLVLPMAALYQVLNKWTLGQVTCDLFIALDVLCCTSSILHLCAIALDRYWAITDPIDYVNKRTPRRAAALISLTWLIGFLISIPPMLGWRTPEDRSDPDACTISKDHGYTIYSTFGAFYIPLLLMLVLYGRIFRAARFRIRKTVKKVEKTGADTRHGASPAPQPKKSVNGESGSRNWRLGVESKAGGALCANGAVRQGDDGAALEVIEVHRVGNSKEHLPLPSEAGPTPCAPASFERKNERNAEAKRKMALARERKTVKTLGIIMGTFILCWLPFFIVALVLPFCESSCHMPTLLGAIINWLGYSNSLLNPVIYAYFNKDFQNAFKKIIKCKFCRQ

## Cl.Nc1ccc2oc(=O)c(CN3CCCC3)cc2c1
[1]
  solubility: > 5000 µg/mL

## Cl.O=c1oc2ccc([N+](=O)[O-])cc2cc1CN1CCCC1
[1]
  solubility: > 5000 µg/mL

## CCCNCc1cc2ccccc2oc1=O
Homo sapiens
  Ratio IC50: 3.6

## COc1ccc2oc(=O)c(CN3CCCC3)cc2c1.Cl
[1]
  solubility: > 5000 µg/mL

## O=c1oc2ccc(C(F)(F)F)cc2cc1CN1CCCC1
Rattus norvegicus [2]
  Activity: 104%
Rattus norvegicus [3]
  Activity: 88%
Rattus norvegicus [4]
  Activity: 77%
D(2) dopamine receptor
  IC50: > 30 µM
[5]
  IC50: > 100 µM
[6]
  IC50: 8.46 µM

## O=C(NCCN1CCOCC1)c1ccc(Cl)cc1 [MOCLOBEMIDE]
Rattus norvegicus [7]
  Activity: 80%
Rattus norvegicus [8]
  Activity: 398%
Rattus norvegicus [9]
  Activity: 18%

## Cl.O=c1oc2ccc(C(F)(F)F)cc2cc1CN1CCCC1
[1]
  solubility: > 5000 µg/mL

## O=c1oc2ccc(OC(F)(F)F)cc2cc1CN1CCCC1
[10]
  remaining at 1 h, 5 µM: 3%
D(2) dopamine receptor
  IC50: > 26 µM
[5]
  IC50: > 100 µM
Homo sapiens
  Ratio IC50: > 23.5
[6]
  IC50: 4.24 µM

## COc1ccc2oc(=O)c(CN3CCCC3)cc2c1
Rattus norvegicus [2]
  Activity: 90%
Rattus norvegicus [3]
  Activity: 129%
Rattus norvegicus [4]
  Activity: 65%
D(2) dopamine receptor
  IC50: > 30 µM
[5]
  IC50: > 100 µM
[6]
  IC50: 4.48 µM

## CCCOc1ccc2oc(=O)c(CN3CCCC3)cc2c1
[5]
  IC50: 22.3 µM
Homo sapiens
  Ratio IC50: 10.3
[6]
  IC50: 2.16 µM

## Cl.O=c1oc2ccccc2cc1CN1CCCC1
[1]
  solubility: > 5000 µg/mL

## O=c1oc2ccccc2cc1CN1CCCC1
Homo sapiens
  Ratio IC50: > 15.8

## Nc1ccc2oc(=O)c(CN3CCCC3)cc2c1
[11]
  inhibition: 1%
Rattus norvegicus [12]
  inhibition: Active
Rattus norvegicus [13]
  inhibition: Active
[14]
  inhibition: -2%
[15]
  inhibition: 0%
[16]
  inhibition: 13%
[17]
  inhibition: 2%
[18]
  inhibition: 4%
[19]
  inhibition: -4%
[20]
  inhibition: 0%
Homo sapiens
  Ratio IC50: > 26.5
